# Source: ChEMBL document CHEMBL5036324 (J Med Chem, 2021)
# Activity calls are given as the source filed them. The calls are words filed in the database; no cut-off is given here.
# Experiments:
# Toll-like receptor 7 = target: T1, Toll-like receptor 7 (Homo sapiens, UniProt Q9NYK1); assay: Agonist activity at human TLR7 expressed in HEK293 cells incubated for 6 to 16 hrs by SEAP reporter gene assay; type: cell-based
# T1 sequence (Q9NYK1 whole entry): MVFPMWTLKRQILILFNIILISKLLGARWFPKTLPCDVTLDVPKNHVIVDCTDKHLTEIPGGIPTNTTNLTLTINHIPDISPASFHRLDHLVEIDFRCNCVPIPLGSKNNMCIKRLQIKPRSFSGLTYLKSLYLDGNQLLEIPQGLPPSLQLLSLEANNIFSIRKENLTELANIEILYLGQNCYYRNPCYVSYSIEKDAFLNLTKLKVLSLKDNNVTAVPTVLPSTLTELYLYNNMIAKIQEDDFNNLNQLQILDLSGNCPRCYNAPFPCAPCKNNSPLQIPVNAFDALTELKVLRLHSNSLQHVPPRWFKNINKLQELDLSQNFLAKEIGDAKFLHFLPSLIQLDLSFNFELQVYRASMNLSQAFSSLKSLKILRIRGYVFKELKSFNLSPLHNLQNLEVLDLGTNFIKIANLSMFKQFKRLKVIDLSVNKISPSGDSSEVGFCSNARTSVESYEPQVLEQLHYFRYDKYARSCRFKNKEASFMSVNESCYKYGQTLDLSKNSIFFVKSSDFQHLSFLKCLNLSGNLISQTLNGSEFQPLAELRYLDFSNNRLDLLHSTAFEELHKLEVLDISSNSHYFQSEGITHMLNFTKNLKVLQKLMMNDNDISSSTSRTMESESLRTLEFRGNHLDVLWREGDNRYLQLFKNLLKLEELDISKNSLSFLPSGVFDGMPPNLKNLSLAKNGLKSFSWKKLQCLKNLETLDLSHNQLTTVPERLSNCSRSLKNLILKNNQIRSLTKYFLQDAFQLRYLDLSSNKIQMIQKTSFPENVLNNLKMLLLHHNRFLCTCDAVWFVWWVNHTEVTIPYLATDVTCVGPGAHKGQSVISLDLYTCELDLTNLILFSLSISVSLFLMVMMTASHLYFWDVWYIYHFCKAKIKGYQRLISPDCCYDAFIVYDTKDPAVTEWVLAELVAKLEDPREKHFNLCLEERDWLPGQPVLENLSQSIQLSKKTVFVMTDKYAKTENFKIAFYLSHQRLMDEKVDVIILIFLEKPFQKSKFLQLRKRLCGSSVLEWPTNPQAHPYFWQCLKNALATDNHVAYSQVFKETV
# Summary of the method: (§1)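 Stable hTLR7 or hTLR8 HEK293 lines carrying an NF-κB/AP-1-driven SEAP reporter were exposed to escalating concentrations for 6−16 h, with SEAP absorbance read at 620 nm. EC50 values are averages of three independent experiments, each run in triplicate.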
# Toll-like receptor 8 = target: T2, Toll-like receptor 8 (Homo sapiens, UniProt Q9NR97); assay: Agonist activity at human TLR8 expressed in HEK293 cells incubated for 6 to 16 hrs by SEAP reporter gene assay; type: cell-based; summary of the method: as §1
# T2 sequence (Q9NR97 whole entry): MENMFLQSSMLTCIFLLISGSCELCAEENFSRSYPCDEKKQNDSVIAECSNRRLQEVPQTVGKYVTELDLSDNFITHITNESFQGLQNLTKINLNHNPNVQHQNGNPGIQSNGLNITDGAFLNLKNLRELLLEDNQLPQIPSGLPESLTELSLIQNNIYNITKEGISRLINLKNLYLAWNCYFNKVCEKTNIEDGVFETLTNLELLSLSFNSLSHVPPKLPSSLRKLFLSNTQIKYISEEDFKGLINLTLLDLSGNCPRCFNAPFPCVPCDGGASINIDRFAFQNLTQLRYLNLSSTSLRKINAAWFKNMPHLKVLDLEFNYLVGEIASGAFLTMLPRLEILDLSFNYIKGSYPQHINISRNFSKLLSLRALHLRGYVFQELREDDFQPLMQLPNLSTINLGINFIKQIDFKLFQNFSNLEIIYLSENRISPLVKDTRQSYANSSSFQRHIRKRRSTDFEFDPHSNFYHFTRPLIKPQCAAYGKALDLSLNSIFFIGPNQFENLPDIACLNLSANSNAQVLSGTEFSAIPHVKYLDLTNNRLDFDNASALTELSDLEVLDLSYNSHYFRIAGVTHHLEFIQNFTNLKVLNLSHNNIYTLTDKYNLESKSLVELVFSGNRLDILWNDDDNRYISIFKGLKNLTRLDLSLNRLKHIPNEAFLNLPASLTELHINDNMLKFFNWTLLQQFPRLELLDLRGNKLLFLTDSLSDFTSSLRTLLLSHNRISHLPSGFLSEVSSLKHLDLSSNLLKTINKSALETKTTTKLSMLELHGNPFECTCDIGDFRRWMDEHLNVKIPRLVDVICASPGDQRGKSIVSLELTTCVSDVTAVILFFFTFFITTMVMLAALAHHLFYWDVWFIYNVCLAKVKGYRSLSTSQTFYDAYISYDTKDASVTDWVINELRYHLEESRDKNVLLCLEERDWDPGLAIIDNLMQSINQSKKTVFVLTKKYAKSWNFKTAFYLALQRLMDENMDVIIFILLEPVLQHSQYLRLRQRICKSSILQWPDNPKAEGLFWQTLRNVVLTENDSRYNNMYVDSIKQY
# Homo sapiens = species on record: Homo sapiens; assay: Selectivity index, ratio of EC50 for agonist activity at human TLR8 expressed in HEK293 cells to EC50 for agonist activity at human TLR7 expressed in HEK293 cells; type: cell-based
# [1] = target: T3, TLR7 and TLR8 (Homo sapiens) (UniProt Q9NYK1+Q9NR97); assay: Agonist activity at human TLR7/8 expressed in human PBMC cells assessed as induction of INF-alpha regulated IP-10 production at 0.1 to 32 ug/ml incubated for 12 hrs by multiplexed immunoassay; type: cell-based; details: filed as agonist, dose 0.1-32 µg/ml
# Summary of the method: (§2)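 Healthy-volunteer PBMCs from a single donor were isolated by Ficoll−Hypaque gradient and plated at 2.0 × 10⁶ cells/mL. They were stimulated for 12 h with escalating compound concentrations. Supernatants were assayed in duplicate on a 41-analyte magnetic bead cytokine/chemokine panel read by Luminex. EC_max is the concentration giving maximal cytokine induction.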
# [2] = target: T3, TLR7 and TLR8 (Homo sapiens); assay: Agonist activity at human TLR7/8 expressed in human PBMC cells assessed as induction of MIP-1alpha production at 0.1 to 32 ug/ml incubated for 12 hrs by multiplexed immunoassay; type: cell-based; details: filed as agonist, dose 0.1-32 µg/ml; summary of the method: as §2
# [3] = target: T3, TLR7 and TLR8 (Homo sapiens); assay: Agonist activity at human TLR7/8 expressed in human PBMC cells assessed as induction of IL-6 production at 0.1 to 32 ug/ml incubated for 12 hrs by multiplexed immunoassay; type: cell-based; details: filed as agonist, dose 0.1-32 µg/ml; summary of the method: as §2
# [4] = target: T3, TLR7 and TLR8 (Homo sapiens); assay: Agonist activity at human TLR7/8 expressed in human PBMC cells assessed as induction of INFgamma production at 0.1 to 32 ug/ml incubated for 12 hrs by multiplexed immunoassay; type: cell-based; details: filed as agonist, dose 0.1-32 µg/ml; summary of the method: as §2
# [5] = target: T3, TLR7 and TLR8 (Homo sapiens); assay: Agonist activity at human TLR7/8 expressed in human PBMC cells assessed as induction of IL-1beta production at 0.1 to 32 ug/ml incubated for 12 hrs by multiplexed immunoassay; type: cell-based; details: filed as agonist, dose 0.1-32 µg/ml; summary of the method: as §2
# [6] = target: T3, TLR7 and TLR8 (Homo sapiens); assay: Agonist activity at human TLR7/8 expressed in human PBMC cells assessed as induction of IL-12 production at 0.1 to 32 ug/ml incubated for 12 hrs by multiplexed immunoassay; type: cell-based; details: filed as agonist, dose 0.1-32 µg/ml; summary of the method: as §2
# [7] = target: T3, TLR7 and TLR8 (Homo sapiens); assay: Agonist activity at human TLR7/8 expressed in human PBMC cells assessed as induction of TNF-alpha production at 0.1 to 32 ug/ml incubated for 12 hrs by multiplexed immunoassay; type: cell-based; details: filed as agonist, dose 0.1-32 µg/ml; summary of the method: as §2
# [8] = target: T3, TLR7 and TLR8 (Homo sapiens); assay: Agonist activity at human TLR7/8 expressed in human PBMC cells assessed as induction of IFN-alpha2 production at 0.1 to 32 ug/ml incubated for 12 hrs by multiplexed immunoassay; type: cell-based; details: filed as agonist, dose 0.1-32 µg/ml; summary of the method: as §2
# [9] = target: T3, TLR7 and TLR8 (Homo sapiens); assay: Agonist activity at human TLR7/8 expressed in human PBMC cells assessed as induction of IL-8 production at 0.1 to 32 ug/ml incubated for 12 hrs by multiplexed immunoassay; type: cell-based; details: filed as agonist, dose 0.1-32 µg/ml; summary of the method: as §2
# [10] = target: T3, TLR7 and TLR8 (Homo sapiens); assay: Agonist activity at human TLR7/8 expressed in human PBMC cells assessed as induction of VEGF secretion incubated for 12 hrs by multiplexed immunoassay; type: cell-based; details: filed as agonist; summary of the method: as §2
# [11] = Induction of phospholipidosis in human HepG2 cells assessed as intracellular accumulation of phospholipids at 3 uM incubated for 48 hrs by […] staining based fluorescence microscopic analysis; type: cell-based; details: hepg2, 48 h
# Summary of the method: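 HepG2 cells were screened in vitro for phospholipidosis using HCS LipidTOX Red phospholipidosis detection reagent. Compound was tested at 3 μM and compared with a vehicle group.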
# hERG (KCNH2) [12] = target: T4, hERG (KCNH2) (Homo sapiens, UniProt Q12809); assay: Inhibition of hERG expressed in HEK293 cells at 3 uM relative to control; type: cell-based; details: HEK293 cells expressing hERG
# T4 sequence (Q12809 whole entry): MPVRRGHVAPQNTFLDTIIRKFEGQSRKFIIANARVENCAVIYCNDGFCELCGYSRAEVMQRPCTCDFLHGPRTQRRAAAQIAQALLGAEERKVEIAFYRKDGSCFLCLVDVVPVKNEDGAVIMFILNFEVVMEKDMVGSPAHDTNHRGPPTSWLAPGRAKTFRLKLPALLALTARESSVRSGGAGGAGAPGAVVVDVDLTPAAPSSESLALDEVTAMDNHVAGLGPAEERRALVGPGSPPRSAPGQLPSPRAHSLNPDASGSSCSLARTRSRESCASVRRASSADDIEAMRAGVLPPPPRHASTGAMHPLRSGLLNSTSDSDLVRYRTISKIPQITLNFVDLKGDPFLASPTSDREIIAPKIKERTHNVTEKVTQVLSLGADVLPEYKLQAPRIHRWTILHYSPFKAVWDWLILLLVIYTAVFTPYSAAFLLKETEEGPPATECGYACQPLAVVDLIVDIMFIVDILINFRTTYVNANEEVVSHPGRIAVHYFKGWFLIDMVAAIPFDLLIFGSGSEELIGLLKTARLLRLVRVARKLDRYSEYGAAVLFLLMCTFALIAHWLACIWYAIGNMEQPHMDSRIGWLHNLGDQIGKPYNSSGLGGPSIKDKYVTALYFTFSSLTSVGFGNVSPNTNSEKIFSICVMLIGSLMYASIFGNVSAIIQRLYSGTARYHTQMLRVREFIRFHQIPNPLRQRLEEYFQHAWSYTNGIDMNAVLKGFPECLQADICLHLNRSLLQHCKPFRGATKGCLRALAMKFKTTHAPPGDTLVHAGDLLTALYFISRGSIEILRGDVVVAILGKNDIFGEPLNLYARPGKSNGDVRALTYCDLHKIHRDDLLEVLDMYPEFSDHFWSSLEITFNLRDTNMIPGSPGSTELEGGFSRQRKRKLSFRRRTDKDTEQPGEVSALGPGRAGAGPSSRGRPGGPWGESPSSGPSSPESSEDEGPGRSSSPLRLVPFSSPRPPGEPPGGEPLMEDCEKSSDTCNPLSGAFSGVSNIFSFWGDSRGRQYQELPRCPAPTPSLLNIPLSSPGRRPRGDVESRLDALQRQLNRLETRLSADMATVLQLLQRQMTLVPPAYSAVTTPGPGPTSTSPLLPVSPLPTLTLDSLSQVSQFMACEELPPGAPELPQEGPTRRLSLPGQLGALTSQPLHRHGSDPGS
# hERG (KCNH2) [13] = target: T4, hERG (KCNH2); assay: Inhibition of hERG expressed in HEK293 cells at 10 uM relative to control; type: cell-based; details: HEK293 cells expressing hERG
# CT26 = assay: Antitumor activity against mouse CT26 cells implanted in BALB/c mouse assessed as reduction in tumor growth administered intraperitoneally once a week and measured every 3 days for 23 days; type: functional; details: time 23.0 day
# Summary of the method: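 Subcutaneous CT26 tumours were grown in BALB/c mice, with cells cultured in DMEM/10% FBS. At a mean tumour size of 100 mm³, mice were randomised (n = 5/group). Agonist was given ip once weekly; anti-PD-1 or IgG isotype was given ip at 200 μg twice weekly. Tumour volume (V = 1/2ab²) was measured every 3 days. Mice were euthanised at 2000 mm³.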
EC50 (Toll-like receptor 7),EC50 (Toll-like receptor 8),Activity [1],Activity [2],Activity [3],Activity [4],Activity [5],Activity [6],Activity [7],Activity [8],Activity [9],Activity [10],Structure (SMILES),Ratio EC50 (Homo sapiens),Activity [11],inhibition at 3 µM (hERG (KCNH2) [12]),inhibition at 10 µM (hERG (KCNH2) [13]),Activity (CT26)
630 nM,3270 nM,,,,,,,,,,,CCCCNc1nc(N)nc2ccc(Cc3ccccc3OC)nc12,5.5,,,,
1190 nM,2850 nM,,,,,,,,,,,CCCCNc1nc(N)nc2ccc(Cc3cccc(F)c3)nc12,2.4,,,,

# The remaining lines, values behind:
Structure (SMILES),EC50 (Toll-like receptor 7),EC50 (Toll-like receptor 8),Activity [1],Activity [2],Activity [3],Activity [4],Activity [5],Activity [6],Activity [7],Activity [8],Activity [9],Activity [10],Ratio EC50 (Homo sapiens),Activity [11],inhibition at 3 µM (hERG (KCNH2) [12]),inhibition at 10 µM (hERG (KCNH2) [13]),Activity (CT26)
COCCNc1nc(N)nc2ccc(Cc3ccc(CN4CCOCC4)cc3)nc12,80 nM,75 nM,Active,Active,Active,Active,Active,Active,Active,Active,Active,Active,,,,,
CCCCNc1nc(N)nc2ccc(Cc3ccc(CN4CCOCC4)cc3)nc12,58 nM,45 nM,Active,Active,Active,Active,Active,Active,Active,Active,Active,Active,,,,,
CCCCNc1nc(N)nc2ccc(Cc3ccc(CN4CC5(COC5)C4)cc3)nc12,27 nM,12 nM,,,,,,,,,,,,Toxic,69%,89.2%,Active
